High-throughput results from PubChem.
Sampled rows, rich in hits. Any-hit rate of the full collection: about 2.7%.
PAD4 FP inh: human PAD4 inhibitors, primary screen, biochemical, fluorescence polarization, 1536-well format. Protein-arginine deiminase type-4 (Homo sapiens), Q9UM07. recombinant PAD4, RCA probe fluorescence polarization. inhibition, % at 6.36 µM. 330,000 tested, 0.41% active. AID 485272, 2010;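 active = percent inhibition above a cutoff equal to the mean of all tested compounds plus 3 SD, cut at about 15% in these data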
GSTO1 counter: inhibitors of recombinant GSTO1, primary screen, counter-screen for RBBP9 inhibitor project, biochemical, fluorescence polarization; AID 1974, 2009; inhibition, % at 5.96 µM; activity-based probe fluorescence polarization; 300,000 tested, 1.1% active; Glutathione S-transferase omega-1 (Homo sapiens), P78417;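 active = inhibition above the campaign mean inhibition plus 3 SD, cut at about 35% in these data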
PRMT1 inh: PRMT1 methyltransferase inhibitors, primary screen, biochemical, fluorescence polarization. Protein arginine N-methyltransferase 1 (Homo sapiens), Q99873. recombinant PRMT1, activity-based probe fluorescence polarization. inhibition, % at 2.79 µM. 370,000 tested, 1.3% active. AID 652257, 2013;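 active = inhibition above about 21% made by adding two undisclosed values, limit read from the data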
Target sequence (Q99873 whole entry, looked up): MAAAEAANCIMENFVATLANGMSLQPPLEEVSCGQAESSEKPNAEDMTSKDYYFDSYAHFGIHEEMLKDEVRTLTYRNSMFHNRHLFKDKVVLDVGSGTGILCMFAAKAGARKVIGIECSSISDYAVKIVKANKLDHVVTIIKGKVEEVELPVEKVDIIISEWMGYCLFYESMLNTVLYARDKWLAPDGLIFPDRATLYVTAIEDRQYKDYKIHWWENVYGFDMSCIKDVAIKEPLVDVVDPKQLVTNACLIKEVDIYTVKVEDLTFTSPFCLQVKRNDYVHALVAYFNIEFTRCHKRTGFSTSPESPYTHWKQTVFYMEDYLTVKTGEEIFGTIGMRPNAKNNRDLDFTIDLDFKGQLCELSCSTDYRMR
SIAE primary: human SIAE inhibitors, primary screen, biochemical, fluorescence polarization, FP-Rh probe, 1536-well HTS | SIAE FP-Rh probe binding | inhibition, % at 9.66 µM | 370,000 tested, 0.69% active | AID 1053197, 2014;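 active = inhibition above a cutoff: mean of compounds within the control limits plus 3 SD of those, cut at about 17% in these data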
RBBP9 inh: human RBBP9 inhibitors, primary screen, biochemical, fluorescence polarization, FP-Rh probe, HTS. inhibition, % at 7.94 µM. Serine hydrolase RBBP9 (Homo sapiens), O75884. 220,000 tested, 0.2% active. recombinant RBBP9. AID 1515, 2009;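 active = inhibition above the campaign mean of all tested compounds plus 3 SD, cut at about 14% in these data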
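Test system: recombinant human RBBP9; Timing: 30 min then 45 min, 25 °C; Detection: fluorescence polarization; Control set: RBBP9 with DMSO as uninhibited control, no-protein wells as full inhibition; Compound dosing: one concentration, 7.94 µM nominal, 0.794% DMSO; Probe or stimulus: FP-Rh activity-based probe, 375 nM before mixing.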
PRMT1 inh conf: PRMT1 methyltransferase inhibitors, confirmation, biochemical, fluorescence polarization, triplicate; recombinant His-PRMT1, activity-based probe fluorescence polarization; shares compounds with PRMT1 inh; 3,300 tested, 42% active; inhibition, % at 2.79 µM;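 active = mean inhibition across replicates above the hit cutoff derived for the earlier primary screen, cut at about 22% in these data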
Of the large screens only hits and unclear results are named; the others gave an inactive call (follow-up assays come after a bar, where shown).

O=S(=O)(c1ccc2c(c1)CCCN2)N1CCCC1	none (no result: GSTO1 counter, RBBP9 inh)
COc1ccc(-c2ccc(CN3C(C(C)C)C(=O)N(Cc4cn(CCC5OCCCO5)nn4)CCS3(=O)=O)cc2)cn1 (stereo not drawn)	none (no result: PAD4 FP inh, GSTO1 counter, RBBP9 inh)
CC(/C=C1\SC(=S)N(NC(=O)c2ccc(C)cc2)C1=O)=C\c1ccccc1	none (no result: PRMT1 inh, SIAE primary)
O=C(O)CNC(=O)CC1S/C(=N/N=C2\CSC(=O)N2)NC1=O (stereo not drawn)	PRMT1 inh 38 | PRMT1 inh conf 22
O=C(CSc1nnc(SCc2ccccc2)s1)N/N=C/C=C/c1ccccc1[N+](=O)[O-]	none
CC(C)(C)c1cc(C(=O)CCN2CCOCC2)cc(C(C)(C)C)c1O	PRMT1 inh 36 (no result: RBBP9 inh) | PRMT1 inh conf inactive
COCCNc1nc(Oc2ccc(NC(C)=O)cc2)c2sc(-c3ccccc3)cc2n1	none (no result: PAD4 FP inh, GSTO1 counter, RBBP9 inh)
CC(C)NC(=O)CCCc1ccccc1	none
COc1ccc(C(=O)/C(C#N)=N/Nc2cccc([N+](=O)[O-])c2)cc1	none (no result: PAD4 FP inh, GSTO1 counter)
Cc1nnc(N2C(=O)C(O)=C(C(=O)c3ccco3)C2c2ccc(F)cc2)s1 (stereo not drawn)	PRMT1 inh 40 | PRMT1 inh conf inactive
NC(=O)C1(N2CCCCC2)CCN(C2CC(=O)N(Cc3cccs3)C2=O)CC1 (stereo not drawn)	none
Cc1cccc(N2C(=O)C(Cl)=C(N3CCOCC3)C2=O)c1	PRMT1 inh 28 | PRMT1 inh conf inactive
Cc1ccc(S(=O)(=O)/N=C(\Sc2ccccc2)c2ccccc2)cc1	none
Cc1csc(NC(=O)CSc2sc3c(O)cc(=O)[nH]c3c2C#N)n1	PRMT1 inh 81 (no result: RBBP9 inh) | PRMT1 inh conf inactive
COc1ccc(OCC(=O)Nc2cccc3ncccc23)cc1	none
O=C(COC(=O)c1ccc(Sc2ncn[nH]2)c([N+](=O)[O-])c1)Nc1cccc(Cl)c1F	none (no result: PAD4 FP inh, GSTO1 counter, RBBP9 inh)
NS(=O)(=O)c1ccc(N2N=C(c3ccccc3)CC2c2ccccc2)cc1 (stereo not drawn)	none
CCOc1ccc(N2C(=O)CC(NCc3ccc(F)cc3)C2=O)cc1 (stereo not drawn)	PRMT1 inh 54.8 | PRMT1 inh conf inactive
Cc1c(Cl)cccc1NC(=O)CSCc1cc(=O)[nH][nH]1	PRMT1 inh 28 | PRMT1 inh conf inactive
Nc1[nH]c(=O)[nH]c(=O)c1N=Nc1ccccc1Cl	none (no result: RBBP9 inh)
S=c1[nH]nc(-c2cc(-c3ccco3)[nH]n2)n1-c1ccccc1Cl	PRMT1 inh 41.3 | PRMT1 inh conf inactive
Cc1ccc(C(=O)/C=C/c2ccc(-c3ccccc3[N+](=O)[O-])o2)cc1	PRMT1 inh 34.1 | PRMT1 inh conf inactive
Nc1ccc2cc3[nH]c4cc(N)ccc4c3nc2c1	PRMT1 inh 155.9 (no result: PAD4 FP inh, GSTO1 counter, RBBP9 inh) | PRMT1 inh conf inactive
COc1ccc(N(CC(=O)Nc2ccc(F)cc2)S(=O)(=O)c2ccccc2[N+](=O)[O-])c(OC)c1	none
c1coc(-c2nnc3n2N=C(c2ccc4ccccc4c2)CS3)c1	none (no result: PAD4 FP inh, GSTO1 counter, RBBP9 inh)
Cc1cc(NC(=O)c2ccc3nc(C)sc3c2)no1	PRMT1 inh 31 | PRMT1 inh conf inactive
Cc1c(C(=O)OCC(C)C)[nH]c2c1C(=O)CC(c1ccco1)C2 (stereo not drawn)	PRMT1 inh 31 | PRMT1 inh conf inactive
Cc1cc(N2CCN(C(=O)Oc3ccc([N+](=O)[O-])cc3)CC2)c2ccccc2n1	none (no result: PAD4 FP inh, GSTO1 counter, RBBP9 inh)
CC12C=CC3(O1)C(C(=O)N(c1cccnc1)C3C(=O)NC1CCCCC1)C2C(=O)Nc1ccccc1 (stereo not drawn)	none
Cc1ccsc1C(=O)NNC(=O)c1ccncc1	PRMT1 inh 31 (no result: PAD4 FP inh, GSTO1 counter, RBBP9 inh) | PRMT1 inh conf inactive
CSC1=NSC2=NC(=O)/C(=C\c3coc4ccccc4c3=O)C(=N)N12	PRMT1 inh 31.1 | PRMT1 inh conf 71.6
CCOc1ccc(N2C(=O)CC(Sc3n[nH]c(-c4ccccc4)n3)C2=O)cc1 (stereo not drawn)	PRMT1 inh 32 | PRMT1 inh conf 52
COC(=O)CC1=C(c2ccc([N+](=O)[O-])cc2)CCC1=O	PRMT1 inh 60 (no result: PAD4 FP inh, GSTO1 counter, RBBP9 inh) | PRMT1 inh conf inactive
CC(/C=N/n1c(-c2ccc(C)cc2)n[nH]c1=S)=C\c1ccco1	none
CC(=O)Nc1ccc(C2=NN(c3ccccc3)C(c3cccs3)C2)cc1 (stereo not drawn)	none
CC(C)NC(=O)c1sc2nc(-c3cccs3)cc(-c3cccs3)c2c1N	PRMT1 inh 30 | PRMT1 inh conf inactive
